From ChEMBL document CHEMBL3758142, “Synthesis and antimalarial activity of quinones and structurally-related oxirane derivatives” (Eur J Med Chem, 2016)

What was measured:
MRC5 = assay: Cytotoxicity against human MRC5 cells assessed as cell growth inhibition after 48 hrs by alamar blue assay; assay type: cell-based; details: MRC5, 48 h
In short: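 Human MRC-5 fibroblasts kept in DMEM with 10% FBS, 2 mM glutamine, streptomycin and penicillin at 37 °C, 5% CO2. Seeded at 2.5 × 10⁴ cells/well, 24 h, then DMSO-dissolved compounds diluted in medium were added; control wells held 0.1% DMSO final. Exposure 48 h; Alamar Blue added for the last 3 h; fluorescence read at 530–560 nm excitation.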

Plasmodium falciparum = assay: Antimalarial activity against chloroquine-sensitive NF54 isolated Plasmodium falciparum 3D7 infected in erythrocytes assessed as inhibition of parasitic growth after 48 hrs by optical microscopy; assay type: functional, organism-based; details: 3D7, 48 h
In short: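 P. falciparum 3D7 in erythrocytes at 1% initial parasitemia, 2% hematocrit. Samples dissolved in DMSO at 10 mg/mL stock, diluted in complete medium to seven test concentrations. Each dilution tested in triplicate; 48 h at 37 °C. Growth inhibition read by optical microscopy of well contents.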

[1] = Selectivity index, ratio of IC50 for MRC5 cells to IC50 for chloroquine-sensitive NF54 isolated Plasmodium falciparum 3D7; assay type: toxicity, cell-based; details: human; read-out: Ratio IC50

Row | Structure (SMILES) | IC50 (MRC5) | IC50 (Plasmodium falciparum) | selectivity ratio [1]
1 | COC1=CC(=O)c2ccccc2C12CO2 (stereo not given) | 116 µM | > 50 µM | < 2.3
2 | C=CCOC1=CC(=O)c2ccccc2C1=O | 64.8 µM | 5.18 µM | 12
3 | C=CCOC1=CC(=O)c2ccccc2C12CO2 (stereo not given) | 26.4 µM | > 50 µM | < 0.53
4 | O=C1C(Cl)=C(Cl)C2(CO2)c2ccccc21 (stereo not given) | 92.5 µM | 6.22 µM | 15
5 | CC1(C)CCC2=C(O1)C1(CO1)c1ccccc1C2=O (stereo not given) | > 100 µM | 3.71 µM | > 27
6 | O=C1C(Cl)=C(Cl)C2(CO2)C(Cl)=C1Cl | 368 µM | 3.95 µM | 93
7 | NC1=CC(=O)c2ccccc2C12CO2 (stereo not given) | > 100 µM | > 50 µM | –
8 | N#CC1=C(C#N)C(=O)C(Cl)=C(Cl)C1=O | > 100 µM | > 50 µM | –
9 | O=C1C=C(Nc2ccccc2)C2(CO2)c2ccccc21 (stereo not given) | 135 µM | > 50 µM | < 2.7
10 | COc1c(Cl)c(Cl)c(OC)c(C#N)c1C#N | > 100 µM | > 50 µM | –
11 | NC1=CC(=O)c2ccccc2C1=O | 322 µM | 5.14 µM | 63
12 | CC1(C)CC2=C(O1)C1(CO1)c1ccccc1C2=O (stereo not given) | 55.7 µM | > 50 µM | < 1.1
13 | CC1(C)CC2=C(O1)C(=O)c1ccccc1C2=O | 56.1 µM | > 50 µM | < 1.1
14 | O=C1C=C(Nc2ccccc2)C(=O)c2ccccc21 | > 100 µM | 6.3 µM | > 15
15 | COC1=CC(=O)c2ccccc2C1=O [2-Methoxy-1,4-naphthoquinone] | 5.2 µM | > 50 µM | < 0.1
16 | CC1(C)CCC2=C(O1)C(=O)c1ccccc1C2=O [ALPHA-LAPACHONE] | > 100 µM | > 50 µM | –
17 | O=C1C(Cl)=C(Cl)C(=O)C(Cl)=C1Cl [CHLORANIL] | > 100 µM | 22.4 µM | > 4.4
18 | O=C1C(Cl)=C(Cl)C(=O)c2ccccc21 [Dichlon] | 98.2 µM | 13.9 µM | 7.2
